From ChEMBL document CHEMBL4513216, “Probing the Open Global Health Chemical Diversity Library for Multistage-Active Starting Points for Next-Generation Antimalarials” (ACS Infect Dis, 2020)

Test: Toxicity liver stage against HepG2, at 10uM
Type: cell-based
Design: test concentration 10 uM, cell line HepG2-A16-CD81EGFP
Details: human, HepG2-A16-CD81EGFP cells; read-out: INHIBITION
How it was run: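 Uninfected HepG2-A16-CD81EGFP cells, 3 × 10^3 per well, 1536-well, plated on prespotted compound at 10 μM final, parasite-free screening media added to match infected plates; puromycin 10 μM positive, DMSO 0.5% negative; run in parallel with 48 h PbLuc assay at 37 °C, 5% CO2; viability by CellTiter-Glo luminescence, normalized to controls.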

| Structure (SMILES) | cytotoxicity at 10 µM [%] |
| --- | --- |
| O=C(NCCc1ccncc1)c1cccnc1OCC(F)(F)F | 5.03 |
| O=C(c1cn(Cc2ccccc2)c2ncccc12)N1CCOCC1 | -0.142 |
| O=C1NCCN1C(CNS(=O)(=O)C1CC1)Cc1cccc(F)c1 (configuration not stated) | -3.09 |
| CCOCC(=O)NCCc1nc(C)cc(C(F)(F)F)n1 | -1.21 |
| COC(CNC(=O)C1CC1)c1ccc(C)s1 (configuration not stated) | -3.08 |
| Cn1cccc1C(=O)N1CCC2(CC1)CCN2S(C)(=O)=O | 8.73 |
| CN(C)S(=O)(=O)NCC1OCCc2cn(CC3CCOCC3)nc21 (configuration not stated) | 7.4 |
| CN1C(Cn2cccn2)C[C@@H]2CN(Cc3nccs3)CC[C@@H]21 (some centres not stated) | 3.8 |
| O=C1CC(c2ccccc2C(F)(F)F)c2sc(N3CCOCC3)nc2N1 (configuration not stated) | 9.18 |
| CN1CCc2cc(C(CNS(=O)(=O)c3cccs3)N3CCCC3)ccc21 (configuration not stated) | 2.66 |
| Cc1nn(CC(=O)Nc2ccon2)cc1Br | 4.95 |
| CCn1cc(Cl)c(C(=O)NCCCO)n1 | 6.42 |
| COCC(=O)Nc1nn(Cc2ccc(F)cc2)cc1Cl | 7.19 |
| COCC(=O)NCCCn1ncc2c(C)cccc21 | 7.55 |
| O=C1CC(c2ccncc2)c2c(sc3c2CCCC3)N1 (configuration not stated) | 5.57 |
| Fc1ccccc1-c1cccc(C2CCCN(C3CCOCC3)C2)n1 (configuration not stated) | 0.22 |
| O=C(c1cncs1)N1CCc2[nH]nc(Nc3ccccc3)c2C1 | 8.26 |
| CNC(=O)CCc1cc(C)nc(C2CCN(c3ccccc3)CC2)c1 | 3.56 |
| CN(C)c1nccc(C2CN(S(C)(=O)=O)C2)n1 | 6.95 |
| CCn1c(C)nc2cc(NC(=O)C3CN(C(C)=O)C3)ccc21 | 3.46 |
| O=C(CO)N1CCC(c2ccnc(Nc3cc(C(F)(F)F)ccn3)n2)C1 (configuration not stated) | 18 |
| CCN1CCN(Cc2c(C3CCCC3)[nH]c3ncccc23)CC1 | 13.1 |
| CN(Cc1ccc(F)cc1)CC1(O)CCN(C(=O)c2cccs2)C1 (configuration not stated) | -12.6 |

| Structure (SMILES) | cytotoxicity at 10 µM [%] |
| --- | --- |
| Cc1ncoc1C(=O)N1CC[C@@H](O)[C@@H](O)[C@H](N2CCC(F)(F)CC2)C1 | 2.3 |
| Cn1cccc1C(=O)N1CCC(O)(CN2CCc3ccccc3C2)C1 (configuration not stated) | 3.77 |
| Cc1ccccc1-c1cncc(C2CCN(C(=O)CN(C)C)CC2)n1 | 3.88 |
| CN1CCCC(Cc2cncc(C(=O)NCC3CC3)c2)C1 (configuration not stated) | -3.99 |
| CCC(NC(=O)c1ccco1)c1nc(C(F)(F)F)cs1 (configuration not stated) | -0.183 |
| CS(=O)(=O)CCC(=O)N1CCC(c2ccc(F)c(F)c2)CC1 | 7.09 |
| COCC(O)CNC(=O)Nc1ccc(Cl)cc1-n1cccc1 (configuration not stated) | -6.93 |
| COc1cc(NCCNC(=O)c2cc[nH]c2C)cc(OC)c1 | -4.33 |
| CCc1noc(CN2CCN(C(=O)OC(C)(C)C)C(C)C2)n1 (configuration not stated) | 2.53 |
| CC(C)CC1COCCN1C(=O)Cc1cccs1 (configuration not stated) | 5.84 |
| O=C(CS(=O)(=O)Cc1nnnn1C1CC1)NCC1CC1 | 16.6 |
| O=c1[nH]ncc(NCCOc2ccc3c(c2)OCO3)c1Cl | 3.1 |
| COc1ccsc1C(=O)N1CCCC1c1c(C)nn(C)c1OC (configuration not stated) | -0.561 |
| CC(C)(C)c1cc(NC(=O)CN2CCCCC2Cn2cncn2)on1 (configuration not stated) | 0.0788 |
| CSCc1cccc(NC(=O)N2CCC(N3CC=CC3)C2)c1 (configuration not stated) | -1.83 |
| CNC(=O)c1ccc(Cn2ccnc2S(C)(=O)=O)cc1 | -3.83 |
| O=C(NCCc1ccccc1)N1CCC(C2OCCO2)CC1 | -46.5 |
| Cc1cccc(Sc2nccn(C)c2=O)c1 | 3.52 |
| CC(C)CS(=O)(=O)CC(=O)N(C)Cc1ccc(OC(F)F)cc1 | 1.13 |
| O=C(c1cc(Cl)cc(Cl)c1)N1CCN(c2nccs2)CC1 | -5.69 |
| COc1cccc2c1OCC(NC(=O)NCc1cccs1)C2 (configuration not stated) | -11 |
| CC(C)CNC(=O)C1=NOC2(CCN(Cc3cccc(C#N)c3)C2)C1 (configuration not stated) | 8.37 |
| COCCC1COC2(CCN(C(=O)c3cccn3C)CC2)C1 (configuration not stated) | -80.7 |

| Structure (SMILES) | cytotoxicity at 10 µM [%] |
| --- | --- |
| COCCO[C@H]1CCN(C(=O)c2cnccn2)[C@H]1Cc1ccncc1 | -70.3 |
| CN1CCN(Cc2ccncc2)Cc2cccnc21 | -72.7 |
| COCc1cnc2n1CCN(C(=O)c1ocnc1C)C2C (configuration not stated) | -1.91 |
| O=c1cc(Cn2cncn2)nc2n1CCCN(Cc1ccoc1)C2 | 3.37 |
| CC(C)Nc1nc(N2CCOCC2)nc2c1CN(CC(=O)N(C)C)CC2 | 7.77 |
| O=C(N1CCCC1)N1CCN(CC2CC2)c2ncccc2C1 | 6.51 |
| Fc1cccc(CN2CCO[C@H]3[C@@H](OCc4ccccn4)CC[C@@H]32)c1 | -0.902 |
| O=c1[nH][nH]cc1-c1ccnc(NCCc2ccc(F)cc2)n1 | 3.44 |
| CC(C)NC(=O)NCc1cc(-c2ccco2)n(CC(F)(F)F)n1 | -12.8 |
| CC(C)[C@H](NS(C)(=O)=O)C(=O)NCc1cc(-c2ccccc2)nn1C | -7.88 |
| CCn1c(CC2CCN(C(=O)C3CC(C(C)C)=NO3)CC2)nn(C)c1=O (configuration not stated) | 3.72 |
| c1ccc(SCCN2CCCC(Cn3ccnc3)C2)cc1 (configuration not stated) | 2.92 |
| OCC1(O)CCN(Cc2noc(-c3ccccc3)n2)CC1 | -0.0739 |
| CCn1ccnc1CN(C)C1CCCN(CCCc2ccccc2)C1 (configuration not stated) | 7.35 |
| CCN(CC)C(=O)[C@@H]1C[C@@H](NC(=O)c2cccn2C2CC2)CN1C | -5.94 |
| COC(C)(C)CNC(=O)C1CCC(=O)N(C2CCCC2)C1 (configuration not stated) | -6.52 |
| CCN1CCCCC1C(=O)N1CCc2onc(-c3ccc(Cl)cc3)c2C1 (configuration not stated) | -60.1 |
| CCN(Cc1noc(CC(C)C)n1)C[C@]1(O)CCCN2CCCC[C@@H]21 | -6.91 |
| CCSc1ccc(C(=O)N2CCC3(CCC(=O)N(C)C3)CC2)s1 | -11.2 |
| CC(=O)Nn1c(C)cc(CN2CCCN(Cc3ccncc3)CC2)c1C | 5.63 |
| CN(Cc1ccccc1)c1ncccc1CNC1CCCC1 | -8.8 |
| CCCc1cc(C(=O)N[C@@H](CO)[C@@H](O)c2ccccc2)n(C)n1 | 4.76 |
| CCC(C)N(Cc1sccc1C)C(=O)c1ccc(S(C)(=O)=O)cc1 (configuration not stated) | 6.7 |

| Structure (SMILES) | cytotoxicity at 10 µM [%] |
| --- | --- |
| CC(=O)NCC1CCCN(Cc2nc(Cc3ccccc3F)no2)C1 (configuration not stated) | -11.1 |
| Nc1cc(-c2cc[nH]n2)nc(N2CCCC2)n1 | 1.56 |
| NC(=O)CN1CC2(CCC1=O)CCN(Cc1cc(F)cc(F)c1)CC2 | 7.1 |
| CCOc1ccccc1OCCN(C)Cc1nccn1C | -3.8 |
| CCCN1CCCn2nc(CNS(=O)(=O)c3ccc(F)cc3)cc2C1 | -8.57 |
| CN1CCN(Cc2ccccc2Oc2nccc3occc23)CC1 | 5.83 |
| NC(=O)c1cc2c(nc1CCOCc1ccccc1)CCC2 | 2.99 |
| CCN1CC2(CCN(Cc3nc(CSC)no3)CC2)CC1=O | -1.41 |
| NCC1Cc2cc(-c3nccc(N4CCC(O)CC4)n3)cc(F)c2O1 (configuration not stated) | 14.2 |
| Cc1ccc(N2C[C@@H](CN3CCOCC3)[C@@H](CO)C2)nn1 | 7.13 |
| CC(C)[C@H]1CN(CCCO)C[C@@H]1NC(=O)CCC(F)(F)F | -0.6 |
| CS(=O)(=O)N1CCC(c2nnc(CN3CCCC3)n2C2CC2)CC1 | -6.6 |
| COCCS(=O)(=O)c1ncc(CN(C)CC(C)C)n1Cc1ccccc1 | -1.27 |
| CC(C)c1nc(CN(C)Cc2ccc(F)cc2)cs1 | -8.81 |
| CC(=O)c1cc(C(=O)N2CCC3(CC2)Nc2ccccc2NC3=O)cs1 | 3.54 |
| CCOc1ccc2[nH]c(=O)c(CN3CCC(O)CC3)cc2c1 | 1.25 |
| CCn1nc2nc(SCC(=O)O)cc(C(F)F)c2c1C | -3.78 |
| CCn1ncc(-c2cc(C(F)F)n3nc(CCC(=O)O)nc3n2)c1C | -9.44 |
| Cc1cc2ccccc2n1CCC(=O)NCc1ncc[nH]1 | 4.37 |
| O=C(CCNc1ncccn1)NCCOc1ccc2c(c1)CCC2 | -4.54 |
| Cc1cc(C)n(CC2CN(CCOc3cccc(C#N)c3)CCO2)n1 (configuration not stated) | -10.9 |
| Cc1ccc(-c2cc(CNC(=O)N3CCOC(C)C3)on2)cc1 (configuration not stated) | -6.09 |
| Cc1noc(C(C)N2CCN(CCCN3CCCC3=O)CC2)n1 (configuration not stated) | -2.73 |

| Structure (SMILES) | cytotoxicity at 10 µM [%] |
| --- | --- |
| CN(c1ccc(C(C)(C)C)cc1)S(=O)(=O)c1cc(C(=O)O)cs1 | -6.19 |
| CC(C)c1cc(NC(=O)CN2CCNC(=O)C2)on1 | -11.6 |
| O=S(=O)(CCNC1CCc2ncnn2C1)c1ccccc1 (configuration not stated) | -5.58 |
| Fc1ccc([C@@H]2COC[C@H]2NCc2cccc(F)c2)cc1 | -2.92 |
| COc1ccc(C(=O)CN(C2=NCCCCC2)c2ccccc2)cc1 | 9.62 |
| Cn1cc(CN2CCc3ccc(=O)n(Cc4ccncc4)c3CC2)cn1 | 3.97 |
| CCS(=O)(=O)N1CCc2c(CN(C)Cc3ccco3)cncc2C1 | -4.85 |
| CN(C)c1ncnc2c1CCN(C(=O)c1cccnc1)CC2 | -79.8 |
| Cn1cc(CN2CCC3(CCC(C(=O)NCC4CC4)C3)CC2)cn1 (configuration not stated) | 3.47 |
| O=C(Nc1cccc(CNCc2cccs2)c1)C1CC1 | -8.3 |
| CC(=O)NC1CCN(c2cc(C3CCNCC3)ccn2)CC1 | 2.93 |
| Cn1nc(Cn2cccn2)c2c1CN(Cc1ccoc1)C2 | -3.77 |
| Cc1cc(CN2C[C@@H]3COC[C@]3(CNC(=O)c3ccco3)C2)no1 | -71.1 |
| Cc1ccc(N2C[C@@H]3CCCO[C@@H]3[C@H](N3CCCC3)C2)nn1 | 2.96 |
| CCn1ccnc1CN1CCNCC1C (configuration not stated) | -3.03 |
| O=C(C1CC(F)(F)C1)N1C[C@@H]2CN(CC3CCCC3)CCO[C@@H]2C1 | -8.02 |
| CCN(CC)[C@@H]1CN(Cc2nccn2C)[C@@H]2CCCO[C@H]12 | 4.92 |
| Cn1cnc2c1C(COCc1cccnc1)N(Cc1nccs1)CC2 (configuration not stated) | 10.5 |
| CC(C)N(C)Cc1cncc2c1CCN(Cc1ccoc1)C2 | -109 |
| CC(C)(C)C(N)C1=NC(=C2N=CN=N2)NO1 (configuration not stated) | -16.9 |
